From ChEMBL document CHEMBL4138111, “Nanomolar anti-sickling compounds identified by ligand-based pharmacophore approach” (Eur J Med Chem, 2017)

Tests used:
[1] = molecular target: T1, Adenosine receptor A2b (Homo sapiens) (UniProt P29275); test: Antagonist activity at Adenosine receptor subtype 2B in human RBC assessed as inhibition of NECA-induced-sickling effect by measuring change in erythrocyte morphology preincubated for 3 hrs with occasional gentle stirring for every 30 min followed by incubated for 2 to 12 hrs under normoxic/hypoxic condition measured for every 12 hrs by microscopic analysis; format: functional, cell-based
T1 sequence (whole entry): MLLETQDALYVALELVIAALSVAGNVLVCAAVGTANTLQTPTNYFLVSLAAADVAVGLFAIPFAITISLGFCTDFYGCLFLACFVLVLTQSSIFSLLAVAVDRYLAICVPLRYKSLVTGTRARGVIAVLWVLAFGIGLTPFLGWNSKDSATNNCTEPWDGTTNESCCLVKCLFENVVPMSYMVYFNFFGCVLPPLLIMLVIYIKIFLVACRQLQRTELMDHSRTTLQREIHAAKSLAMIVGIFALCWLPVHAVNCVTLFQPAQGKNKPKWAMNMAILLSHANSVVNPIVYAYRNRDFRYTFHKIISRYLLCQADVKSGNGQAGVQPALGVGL
In short: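 Patient SCA erythrocytes are treated as in the EC50 sickling assay. Compounds are tested at three concentrations (0.03-1) against six NECA concentrations (0.001-1000). Sickling is scored by microscopy. NECA EC50 is determined with and without compound, and the dose ratio is derived from these. pKb is obtained by Schild analysis as log[DR−1] − log[B]. Mean ± SD of five experiments.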

[2] = molecular target: T1, Adenosine receptor A2b (Homo sapiens); test: Antagonist activity at Adenosine receptor subtype 2B in human RBC assessed as change in erythrocyte morphology at 10 uM incubated for 3 hrs with occasional gentle stirring for every 30 min measured for every 12 hrs by microscopic analysis relative to control; format: functional, cell-based; design: scale not given: the % may be the effect or the level left
In short: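 RBCs come from sickle cell anemia patients, washed in 0.9% saline and diluted 1:10. Cells are exposed to compound at a single 10 µM final concentration for 3 h at 37 °C, stirred gently every 30 min, then given 2% sodium metabisulfite. Morphology is read by microscopy (40X) every 12 h, counting >500 erythrocytes from five random fields. Triplicate assays; MRS1754 (10 µM) is the reference antagonist.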

[3] = system: J774; test: Cytotoxicity against mouse J774 cells assessed as cell viability up to 100 uM after 72 hrs by AlamarBlue assay; format: cell-based; conditions: j774, 72 h
In short: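 J774 murine macrophage-like cells are seeded at 2 × 10^5 cells/well in DMEM with 10% FBS and gentamycin and incubated 2 h at 37 °C, 5% CO2. Compounds are added at five concentrations (6.25-100) for 72 h, in 5% DMSO/saline vehicle. Alamar Blue is then added for 12 h more, with absorbance read at 570 and 600 nm. Gentian violet serves as positive control. Triplicates, three experiments.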

[4] = molecular target: Adenosine receptor (Homo sapiens, UniProt P30542+P29275+P0DMS8+P29274); test: Antagonist activity at Adenosine receptor in human RBC assessed as change in erythrocyte morphology incubated for 3 hrs with occasional gentle stirring for every 30 min measured for every 12 hrs by microscopic analysis; format: cell-based
In short: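 Erythrocytes from sickle cell anemia patients are separated by centrifugation (5 min, 16,000 g, 4 °C), washed three times in 0.9% saline and diluted 1:10 in saline. Cells are held with compound at 37 °C for 3 h, then challenged with 2% sodium metabisulfite. Sickled cells (>500 cells, five fields, 40X) are counted. Seven concentrations (0.001-100) are tested. EC50 comes from biphasic nonlinear regression with Hill slopes fixed at 1.0. Mean ± SD of five experiments, each in triplicate.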

inhibition [1] | pKb [1] | Activity [2] | pEC50 [4] | Structure (SMILES) | Activity [3]
Dose-dependent effect | 9.54 | > 70% | – | CC(OC(=O)c1nccnc1N)C(=O)NCc1ccc2c(c1)OCO2 (stereo not drawn) | –
Dose-dependent effect | 7.99 | > 70% | 4.21 | CC(C)c1noc(OCC(=O)NCc2ccc3c(c2)OCO3)n1 | –

The remaining lines, values behind:

Structure (SMILES) | inhibition [1] | pKb [1] | Activity [2] | pEC50 [4] | Activity [3]
CCCc1cc(O)nc(SC(C)C(=O)Nc2cc(C)no2)n1 (stereo not drawn) | Dose-dependent effect | 9.45 | > 70% | – | Non-Toxic
Cc1cc(NC(=O)CNc2ccc3c(c2)OC(F)(F)O3)on1 | Dose-dependent effect | 7.38 | > 70% | 5.06 | –
O=C(CN1CCOC(Cn2cncn2)C1)Nc1cccnc1 (stereo not drawn) | Dose-dependent effect | 8.31 | > 70% | 5.29 | Non-Toxic
CCCn1c(=O)c2[nH]c(-c3ccc(OCC(=O)Nc4ccc(C#N)cc4)cc3)nc2n(CCC)c1=O | Dose-dependent effect | 8.68 | 54% | – | –
